# The entries come from a sample that favours hits as a whole.
# T cruzi HTS – intracellular Trypanosoma cruzi inhibition; intracellular Trypanosoma cruzi in host cells, plate reader; activity score (inhibition), % at 5.01 µM; hit rate 4.9% among 22,000; AID 651903; in the data active = activity score above about 55%; inconclusive = no clear call, values can overlap the other calls;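 note: parasites and compound incubated about four days before reading; 0% = median of neutral control wells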
# A1 apoptosis 2 – compounds inhibiting A1, read as caspase activation. MEF A1-2A-BIM cells, caspase-Glo luminescence, 3 h; percent of clofoctol response, DMSO zero. caspase activation, % (test concentration not listed). 24,000 tested, under 10 active. AID 2465; in the data active = caspase activation above about 5.9%; inconclusive = no clear call, values can overlap the other calls; inactive = below about 2.2%
#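 system = A1-2A-BIM-expressing MEF cells | quantity = 2500 MEF cells/well | dosing = 50 nL compound per well, pinned | schedule = overnight cell settling, then 3 h compound exposure, 37 °C | signal = luminescence from DEVD-luciferin Caspase-Glo reagent, 1:1 in 50 mM HEPES, 1 h RT | read-out = Caspase-3/7 activation, seen as rise in luminescence signal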
# INS-1E ATP HTS – rescue of cytokine-induced death in INS-1E beta cells; INS-1E cytokine-induced death, ATP luminescence, 48 h; normalised: neutral wells 0, positive control 100; protection from cytokine-induced ATP loss, % at 10 µM; hit rate 0.1% among 20,000;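 active = mean replicate protection from cytokine-induced ATP loss at least 50% and at least 75% of replicates each reaching 50%; inconclusive = meets only one of the two criteria, mean or replicate share; inactive = fails both the mean and replicate share criteria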
#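 Assay system: INS-1E rat cells / Quantity: 8000 cells per well / Medium: RPMI without phenol red, 5% FBS / Probe or stimulus: three-cytokine cocktail (IFN-γ, TNF-α, IL-1β) / Dosing: one compound concentration, pin transfer / Timing: 48 h co-treatment, 10 min post-lysis read / Technique: CellTiter-Glo luminescence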
# An asterisk follows results filed as active; ? = inconclusive; . = not tested or not shown.
SMILES,T cruzi HTS,A1 apoptosis 2,INS-1E ATP HTS
COc1ccc(/C=N/NC(=O)CCCCCCC(=O)Nc2ccccc2O)c(O)c1,26,.,-6
C[C@@H]1CCCCO[C@H](CN(C)CC2CCCCC2)[C@@H](C)CN([C@H](C)CO)C(=O)c2cc(NS(=O)(=O)c3ccc(Cl)cc3)ccc2O1,27,0,-2
O=C1c2ccccc2C(=O)N1[C@@H]1CCCN(Cc2cccc(OCCO)c2)C1,.,-1,.
CC(C)(C)OC(=O)NCCOCCOCCNc1ncnc2ccccc12,.,-1,.
O=C(N/N=C/c1ccc(I)cc1)c1ccccc1O,-20,-8,-8
COC(=O)CCCCCCC(=O)N/N=C/[C@H](O)[C@H](O)[C@@H](O)[C@@H](O)CO,-10,0,-9
COc1ccc(S(=O)(=O)Nc2ccc3c(c2)CC(=O)N([C@H](C)CO)C[C@@H](C)[C@H](CN(C)Cc2ccc4c(c2)OCO4)O3)cc1,66*,.,3
C[C@H](CO)N1C[C@H](C)[C@H](CN(C)S(=O)(=O)c2ccccc2)Oc2ccc(NC(=O)Nc3ccc(C(F)(F)F)cc3)cc2CC1=O,77*,.,-68
COc1cc(Br)cc(/C=N/NC(=O)c2ccccc2O)c1O,79*,-13,-125
C[C@H]1CN([C@@H](C)CO)C(=O)c2cccc(NC(=O)Nc3ccc(C(F)(F)F)cc3)c2O[C@H]1CN(C)Cc1ccc(C(F)(F)F)cc1,63*,.,-55
COCCOC(=O)N1C(=O)[C@@]2(c3cc(C#CC4(O)CCCCCC4)ccc31)[C@H](C(N)=O)[C@H]1C(=O)O[C@H](c3ccccc3)[C@H](c3ccccc3)N1[C@@H]2c1ccc(OCCO)cc1,.,-1,.
COc1ccc(CN(C)C[C@@H]2Oc3ccc(NS(=O)(=O)c4ccc(OC)cc4)cc3CC(=O)N([C@H](C)CO)C[C@H]2C)cc1,70*,1,-8
C[C@@H]1CN([C@@H](C)CO)C(=O)c2cc(NC(=O)Nc3cccc4ccccc34)ccc2O[C@@H]1CN(C)Cc1ccc2c(c1)OCO2,56*,.,-6
C[C@H](CO)N1C[C@H](C)[C@@H](CN(C)Cc2ccc(-c3ccccc3)cc2)Oc2ccc(NS(=O)(=O)c3ccccc3)cc2C1=O,41*,0,.
COC(=O)CCCCCCC(=O)N/N=C/c1ccc(OC)cc1,-2,0,13
C[C@H]1CN([C@@H](C)CO)C(=O)c2cccc(NC(=O)c3ccncc3)c2O[C@H]1CN(C)C(=O)Nc1ccccc1,79*,0,4
C[C@H]1CN([C@@H](C)CO)C(=O)Cc2cc(NS(=O)(=O)c3cccs3)ccc2O[C@@H]1CN(C)Cc1ccc(-c2ccccc2)cc1,56*,-1,-15
C[C@@H]1CN([C@H](C)CO)C(=O)Cc2cc(NS(=O)(=O)c3cccs3)ccc2O[C@@H]1CN(C)Cc1ccc(-c2ccccc2)cc1,44,.,-14
C[C@H]1CN([C@@H](C)CO)C(=O)c2cccc(NC(=O)Nc3ccc(F)cc3)c2O[C@@H]1CN(C)Cc1ccc(-c2ccccc2)cc1,-14,-2,-34
C[C@H]1CN([C@@H](C)CO)C(=O)c2cc(NS(=O)(=O)c3ccc(Cl)cc3)ccc2O[C@H]1CN(C)Cc1ccc(C(F)(F)F)cc1,.,-1,.
COc1ccc(S(=O)(=O)Nc2ccc3c(c2)CC(=O)N([C@H](C)CO)C[C@@H](C)[C@H](CN(C)CC2CCCCC2)O3)cc1,59*,-1,-9
C[C@@H]1CN([C@@H](C)CO)C(=O)c2cccc(N(C)C)c2O[C@H]1CN(C)S(=O)(=O)c1cn(C)cn1,-6,.,6
O=C(N/N=C/c1cc(Cl)cc(Cl)c1O)c1ccccn1,71*,-3,-63
C[C@@H]1CN([C@H](C)CO)C(=O)c2cccc(NC(=O)c3nc4ccccc4s3)c2O[C@@H]1CN(C)CC1CCCCC1,13,.,-48
C[C@H]1CN([C@@H](C)CO)C(=O)c2cccc(NC(=O)c3nc4ccccc4s3)c2O[C@@H]1CN(C)S(=O)(=O)c1ccccc1,73*,.,-13
SMILES,T cruzi HTS,A1 apoptosis 2,INS-1E ATP HTS
O=C(CCCCCCC(=O)Nc1ccccc1O)N/N=C/c1ccc(OCCO)cc1,-3,0,-13
C[C@@H]1CCCCO[C@H](CN(C)C(=O)NC2CCCCC2)[C@H](C)CN([C@H](C)CO)C(=O)c2cc(NC(=O)Cc3ccccc3)ccc2O1,.,-1,.
Cc1ccc(S(=O)(=O)Nc2ccc3c(c2)C(=O)N([C@H](C)CO)C[C@@H](C)[C@@H](CN(C)Cc2ccc(Cl)c(Cl)c2)OCCCC[C@H](C)O3)cc1,.,0,.
C[C@@H]1CN([C@H](C)CO)C(=O)Cc2cc(NC(=O)Nc3ccc4c(c3)OCO4)ccc2O[C@H]1CN(C)CC1CC1,1,1,4
C[C@H]1CN([C@@H](C)CO)C(=O)Cc2cc(NC(=O)Nc3ccc(C(F)(F)F)cc3)ccc2O[C@@H]1CN(C)S(=O)(=O)c1ccc(F)cc1,35,1,0
C[C@@H]1CN([C@@H](C)CO)C(=O)c2cc(NC(=O)Nc3ccc(C(F)(F)F)cc3)ccc2O[C@@H]1CN(C)Cc1ccc(Cl)c(Cl)c1,75*,0,-46
C[C@H](CO)N1C[C@H](C)[C@@H](CN(C)C(=O)Nc2ccc(C(F)(F)F)cc2)Oc2ccc(NC(=O)Nc3ccc(C(F)(F)F)cc3)cc2C1=O,?,.,-103
O=C(NO)c1ccc(C(=O)N/N=C/c2cc3c(cc2Br)OCO3)cc1,-2,.,19
COC(=O)CCCCCCC(=O)N/N=C/c1ccc(S(=O)(=O)O)o1,-19,0,4
C[C@H](CO)N1C[C@H](C)[C@H](CN(C)Cc2ccc(Cl)c(Cl)c2)Oc2c(NC(=O)c3nc4ccccc4s3)cccc2C1=O,60*,-1,-41
O=C(CCCCCCC(=O)Nc1ccccc1O)N/N=C/c1ccc(Br)s1,-2,0,-5
C[C@@H]1CN([C@@H](C)CO)C(=O)c2cc(NC(=O)Nc3cccc4ccccc34)ccc2O[C@@H]1CN(C)Cc1ccc(Cl)c(Cl)c1,52,.,.
C[C@H]1CN([C@@H](C)CO)C(=O)c2cc(NC(=O)Cc3cn(C)c4ccccc34)ccc2O[C@@H]1CN(C)Cc1ccc(-c2ccccc2)cc1,75*,1,-10
C[C@@H]1CN([C@@H](C)CO)C(=O)c2cccc(NC(=O)c3nc4ccccc4s3)c2O[C@H]1CN(C)S(=O)(=O)c1ccc(Cl)cc1,32,.,-30
C[C@@H]1CN([C@H](C)CO)C(=O)Cc2cc(NC(=O)Cc3cn(C)c4ccccc34)ccc2O[C@H]1CN(C)Cc1ccc(Oc2ccccc2)cc1,78*,.,-20
CC(C)(C)OC(=O)N1CCC[C@H]1/C=N/NC(=O)CCCCCC(=O)O,-5,.,6
COC(=O)CCCCCCC(=O)N/N=C/c1ccc([N+](=O)[O-])c(O)c1,9,0,-2
C[C@@H]1CN([C@@H](C)CO)C(=O)c2cccc(NC(=O)NC3CCCCC3)c2O[C@H]1CN(C)Cc1ccc(C(F)(F)F)cc1,85*,.,-6
O=C(N/N=C/c1ccccc1Br)c1ccccc1O,-22,-10,4

# Screening data from PubChem BioAssay.
